Activity calls are given as the source filed them. The calls are words filed in the database; no cut-off is given here.
What was measured:
RAW264.7 [1] = assay: Inhibition of zymosan phagocytosis in mouse RAW264.7 cells at 10 uM preincubated before zymosan addition by flow cytometry; assay type: functional, cell-based
Procedure, shortened: (§1)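 CD11b+ peritoneal macrophages (4 × 10^6/well) or RAW264.7 cells (2 × 10^6/well) were adhered 2 h and pretreated 30 min (5, 10, 20 µM; screen at 10 µM). Cells were scraped, washed, and incubated with FITC-zymosan (5 particles/cell) for 1 h at 37 °C. After washing, uptake was read by flow cytometry as a phagocytic index relative to untreated cells. Cytochalasin D 5 µM was the control.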

[2] = tested on: Peritoneal macrophage cell; assay: Inhibition of zymosan phagocytosis in C57BL/6 mouse CD11b(+) peritoneal macrophages preincubated before zymosan addition by flow cytometry; assay type: functional, cell-based; procedure, shortened: as §1
RAW264.7 [3] = assay: Inhibition of zymosan phagocytosis in mouse RAW264.7 cells preincubated before zymosan addition by flow cytometry; assay type: functional, cell-based; procedure, shortened: as §1
RAW264.7 [4] = assay: Reduction in GTP-bound Rac1 protein expression in mouse RAW264.7 cells at 20 uM preincubated for 20 mins before zymosan exposure for 15 mins by Western blot based pull down assay; assay type: functional, cell-based
Procedure, shortened: (§2)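 RAW264.7 cells were pretreated with 20 µM (20 min for Rac1 and Rac2; 5 min for Cdc42), then given zymosan 200 µg/ml for 15 min. GTP-bound Rac1, Rac2 and Cdc42 were pulled down with an active pull-down kit and western blotted. Bands were quantified by densitometry and normalized to β-actin.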

RAW264.7 [5] = assay: Reduction in GTP-bound Rac2 protein expression in mouse RAW264.7 cells at 20 uM preincubated for 20 mins before zymosan exposure for 15 mins by Western blot based pull down assay; assay type: functional, cell-based; procedure, shortened: as §2
RAW264.7 [6] = assay: Reduction in GTP-bound Cdc42 protein expression in mouse RAW264.7 cells at 20 uM preincubated for 5 mins before zymosan exposure for 15 mins by Western blot based pull down assay; assay type: functional, cell-based; procedure, shortened: as §2
[7] = Toxicity in zymosan-induced C57BL/6 mouse CD11b(+) peritoneal macrophages at 5 to 20 uM preincubated before zymosan addition; assay type: cell-based; conditions: peritoneal macrophage cell
RAW264.7 [8] = assay: Toxicity in zymosan-induced mouse RAW264.7 cells at 5 to 20 uM preincubated before zymosan addition; assay type: cell-based; conditions: raw264.7, 20 µM
[9] = tested on: Peritoneal macrophage cell; assay: Effect on TLR2 mRNA expression in C57BL/6 mouse CD11b(+) peritoneal macrophages at 20 uM preincubated for 30 mins before zymosan exposure for 6 hrs by real-time PCR
[10] = tested on: Peritoneal macrophage cell; assay: Effect on TLR6 mRNA expression in C57BL/6 mouse CD11b(+) peritoneal macrophages at 20 uM preincubated for 30 mins before zymosan exposure for 6 hrs by real-time PCR
[11] = tested on: Peritoneal macrophage cell; assay: Effect on TLR1 mRNA expression in C57BL/6 mouse CD11b(+) peritoneal macrophages at 20 uM preincubated for 30 mins before zymosan exposure for 6 hrs by real-time PCR
[12] = tested on: Peritoneal macrophage cell; assay: Effect on Dectin-1 mRNA expression in C57BL/6 mouse CD11b(+) peritoneal macrophages at 20 uM preincubated for 30 mins before zymosan exposure for 6 hrs by real-time PCR
Mus musculus = species on record: Mus musculus; assay: Inhibition of zymosan-induced PI3K in C57BL/6 mouse CD11b(+) peritoneal macrophages assessed as reduction in AKT Ser473 phosphorylation at 20 uM preincubated for 15 mins before zymosan exposure for 30 mins by Western blot
Procedure, shortened: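 CD11b+ peritoneal macrophages from male C57BL/6 mice (thioglycollate-elicited; cells pooled from twenty mice) were pretreated with 20 µM for 15 min, then given zymosan 200 µg/ml for 30 min. Western blot for phospho-Akt (Ser473) and total Akt. p-Akt was quantified by densitometry and expressed as fold change.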

[13] = tested on: Peritoneal macrophage cell; assay: Inhibition of zymosan phagocytosis in C57BL/6 mouse CD11b(+) peritoneal macrophages at 20 uM preincubated before zymosan addition by flow cytometry; assay type: functional, cell-based; procedure, shortened: as §1

In the case of `CCCNC(=O)c1cccc(-c2ccc(OCCC)cc2)c1`, the inhibition (RAW264.7 [1]) is reported as “Active”.

For `CCCOc1ccc(-c2cccc(C(=O)NCCCN(C)C)c2)cc1`, the inhibition (RAW264.7 [1]) was “Active”.

In the case of `CCCOc1ccc(-c2cccc(C(=O)NCCCN3CCCC3)c2)cc1`, the inhibition (RAW264.7 [1]) is reported as “Active”.

With `CCCOc1ccc(-c2cccc(C(=O)NCCCN(CC)CC)c2)cc1` the inhibition [2] was “Dose-dependent effect”, the inhibition (RAW264.7 [3]) was “Dose-dependent effect” and the Activity (RAW264.7 [4]) was “Active”. The Activity (RAW264.7 [5]) was “Active”, the Activity (RAW264.7 [6]) was “Active” and the Activity [7] was “Non-toxic”. The Activity (RAW264.7 [8]) was “Non-toxic”, the Activity [9] was “inactive” and the Activity [10] was “inactive”. The Activity [11] was “inactive” and the Activity [12] was “inactive”.

For `CCCOc1ccc(-c2cccc(C(=O)NCCCN3CCCCC3)c2)cc1`, the inhibition (RAW264.7 [1]) was “Active”.

In the case of `O=c1cc(N2CCOCC2)oc2c(-c3ccccc3)cccc12`, the inhibition (Mus musculus) is reported as “Active” and the inhibition [13] is reported as “inactive”.

With `CCCOc1ccc(-c2cccc(C(=O)NCCCN3CCOCC3)c2)cc1` the inhibition (RAW264.7 [1]) was “inactive”.

For `CCCOc1ccc(-c2cccc(C(=O)NCCN(CC)CC)c2)cc1`, the inhibition (RAW264.7 [1]) was “inactive”.

— ChEMBL document CHEMBL2069277, “Small molecules that regulate zymosan phagocytosis of macrophage through deactivation of Rho GTPases” (Bioorg Med Chem, 2012)
